# Test results as given in ChEMBL document CHEMBL1128337, “Synthesis and cytotoxic activity of 6-vinyl- and 6-ethynyluridine and 8-vinyl-and 8-ethynyladenosine” (J Med Chem, 1995).
# What was measured:
# Type in all cases: functional, cell-based
# MOLT-4F = test: Compound was tested for the inhibition of human T-lymphoblast Molt/4F cell proliferation
# How it was run: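 Molt/4F cells in RPMI-1640 with 10% fetal calf serum, 2 mM L-glutamine, 0.075% NaHCO3. Plated at 6.25 × 10⁴ cells/well across varying compound concentrations and grown 72 h at 37 °C, humidified CO2 atmosphere. Cells counted with Coulter counter. IC50 = concentration reducing viable cell number by 50%. Means of at least two or three independent experiments.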
# L1210 = test: Compound was tested for the inhibition of murine leukemia L1210 cell proliferation; settings: Mus musculus
# How it was run: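 L1210 cells maintained in Eagle's minimal essential medium with 10% fetal calf serum, 2 mM L-glutamine, 0.075% NaHCO3. Exposed to varying compound concentrations at 5 × 10⁴ cells/well (200 μL) and grown 48 h at 37 °C, humidified CO2 atmosphere. Counted with Coulter counter. IC50 = concentration reducing viable cells by 50%. Means of at least two or three independent experiments.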
# FM3A = test: Compound was tested for the inhibition of murine mammary carcinoma FM3A cell proliferation; settings: Mus musculus
# How it was run: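 FM3A cells in Eagle's minimal essential medium with 10% fetal calf serum, 2 mM L-glutamine, 0.075% NaHCO3. Seeded 5 × 10⁴ cells/well (200 μL) with varying compound concentrations and incubated 48 h at 37 °C, humidified CO2 atmosphere. Cell number from Coulter counter. IC50 = concentration reducing viable cells by 50%.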
# MT4 = test: Compound was tested for the inhibition of human T-lymphoblast MT-4 cell proliferation
# How it was run: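 MT-4 cells grown in RPMI-1640 with 10% fetal calf serum, 2 mM L-glutamine, 0.075% NaHCO3. Seeded at 6.25 × 10⁴ cells/well with varying compound concentrations and cultured 120 h at 37 °C, humidified CO2 atmosphere. Viable cells counted by trypan blue staining under microscope. IC50 = concentration reducing viable cell number by 50%. Means of at least two or three independent experiments.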
IC50 (MOLT-4F) [µM],IC50 (L1210) [µM],Compound,IC50 (FM3A) [µM],IC50 (MT4) [µM]
6.5,190,C=Cc1nc2c(N)ncnc2n1[C@@H]1O[C@H](CO)[C@@H](O)[C@H]1O,145,15
25,54,C#Cc1nc2c(N)ncnc2n1[C@@H]1O[C@H](CO)[C@@H](O)[C@H]1O,27,22
> 372,> 372,C#Cc1cc(=O)[nH]c(=O)n1C1O[C@H](CO)[C@@H](O)[C@H]1O (stereo partly specified),> 372,286
14,21,C=Cc1cc(=O)[nH]c(=O)n1C1O[C@H](CO)[C@@H](O)[C@H]1O (stereo partly specified),24,11
